Data as given in ChEMBL document CHEMBL2062436, “Design, synthesis, and antiviral evaluation of purine-β-lactam and purine-aminopropanol hybrids” (J Med Chem, 2012).
Activity calls are given as the source filed them. The rule behind the calls is not given here.

How the values were obtained:
dengue virus type 2 = assay: Antiviral activity against Dengue virus 2 assessed as inhibition of virus-induced cytopathic effect by cell-based assay; format: functional, organism-based
[1] = tested on: Human immunodeficiency virus 1; assay: Antiviral activity against Human immunodeficiency virus 1 3B infected in MT4 cells by fluorescence analysis; format: functional, organism-based
Hepatitis C virus = assay: Antiviral activity against Hepatitis C virus infected in […] cells by luciferase assay; format: functional, organism-based; settings: Hepacivirus hominis
[2] = tested on: unidentified influenza virus; assay: Antiviral activity against unidentified influenza virus assessed as inhibition of virus-induced cytopathic effect by cell-based assay; format: functional, organism-based
Human orthopneumovirus = assay: Antiviral activity against Human respiratory syncytial virus infected in HeLa cells; format: functional, organism-based
[3] = Selectivity index, ratio of CC50 for HeLa cells to EC50 for Human respiratory syncytial virus; format: toxicity, cell-based; settings: read-out: Ratio CC50/EC50
Summary of the method: (§1)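 Ratio of CC50 to EC50. CC50 is the 50% cytotoxic concentration. EC50 is the concentration giving 50% inhibition of the virus-reduced signal relative to the uninfected cell control.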

[4] = Cytotoxicity against human HeLa cells by luminescence assay; format: cell-based
Chikungunya virus = assay: Antiviral activity against Chikungunya virus assessed as inhibition of virus-induced cytopathic effect by cell-based assay; format: functional
Summary of the method: (§2)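 EC50 taken as the compound concentration giving 50% inhibition of the virus-reduced cell signal, relative to uninfected cell controls.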

Coxsackievirus = assay: Antiviral activity against Coxsackievirus assessed as inhibition of virus-induced cytopathic effect by cell-based assay; format: functional, organism-based; summary of the method: as §2
[5] = Selectivity index, ratio of CC50 for host cell to EC50 for Chikungunya virus
Summary of the method: (§3)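 SI calculated as CC50/EC50. CC50 is the 50% cytotoxic concentration in host cells. EC50 is the concentration giving 50% inhibition of the virus-reduced signal versus uninfected cell controls.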

[6] = Selectivity index, ratio of CC50 for host cell to EC50 for Coxsackievirus; summary of the method: as §3
[7] = Cytotoxicity against human HepG2 cells by resazurin assay; format: cell-based
Hepatitis B virus = assay: Antiviral activity against Hepatitis B virus infected in HepG2(2.2.15) by PCR analysis; format: functional, organism-based
[8] = Selectivity index, ratio of CC50 for HepG2 cells to EC50 for Hepatitis B virus; format: toxicity, cell-based; settings: human, read-out: Ratio CC50/EC50; summary of the method: as §1
[9] = Selectivity index, ratio of CC50 for Hel299 cells to EC50 for Cytomegalovirus; format: toxicity, cell-based; settings: human, read-out: Ratio CC50/EC50; summary of the method: as §1
Cytomegalovirus = assay: Antiviral activity against Cytomegalovirus infected in human Hel299 cells; format: functional, organism-based; settings: Human betaherpesvirus 5, HEL 299
[10] = Cytotoxicity human HEL299 cells by resazurin assay; format: cell-based, HEL 299

SMILES	Activity (dengue virus type 2)	Activity [1]	Activity (Hepatitis C virus)	Activity [2]	EC50 (Human orthopneumovirus)	selectivity ratio [3]	CC50 [4]	EC50 (Chikungunya virus)	EC50 (Coxsackievirus)	Ratio CC50/EC50 [5]	Ratio CC50/EC50 [6]	CC50 [7]	EC50 (Hepatitis B virus)	selectivity ratio [8]	selectivity ratio [9]	EC50 (Cytomegalovirus)	CC50 [10]
O=C1[C@H](CCn2cnc3c(OCc4ccccc4)ncnc32)[C@@H](c2ccccc2)N1Cc1ccccc1	inactive	inactive	inactive	inactive													
CC(C)N[C@H](c1ccccc1F)[C@H](CO)CCCn1cnc2c(NCc3ccccc3)ncnc21 (relative stereo)	inactive	inactive	inactive	inactive	23.6 µM	> 4.25	> 100 µM										
O=C1[C@@H](Oc2ccccc2)[C@@H](c2ccccc2)N1CCCn1cnc2c(NCc3ccccc3)ncnc21 (relative stereo)	inactive	inactive	inactive	inactive	8.05 µM	5.79	46.6 µM	17.1 µM	3.56 µM	>5.75	>28.09						
O=C1[C@@H](OCc2ccccc2)[C@@H](c2ccc(Cl)cc2Cl)N1CCCn1cnc2c(NCc3ccccc3)ncnc21 (relative stereo)	inactive	inactive	inactive	inactive	2.24 µM	17.9	40.1 µM										
O=C1[C@@H](OCc2ccccc2)[C@@H](c2ccccc2)N1CCn1cnc2c(NCc3ccccc3)ncnc21 (relative stereo)	inactive	inactive	inactive	inactive								> 50 µM	11.1 µM	4.52			
COc1ccccc1[C@@H]1[C@H](Oc2ccccc2)C(=O)N1CCn1cnc2c(NCc3ccccc3)ncnc21 (relative stereo)	inactive	inactive	inactive	inactive				13 µM		4.53							
O=C1[C@@H](Oc2ccccc2)[C@@H](c2ccccc2)N1CCCn1cnc2c(OCc3ccccc3)ncnc21 (relative stereo)	inactive	inactive	inactive	inactive					2.94 µM		>34.05				4.13	17.2 µM	70.8 µM
OC[C@@H](Oc1ccccc1)[C@H](NCCn1cnc2c(NCc3ccccc3)ncnc21)c1ccc(Cl)cc1 (relative stereo)	inactive	inactive	inactive	inactive	1.92 µM	4.29	8.23 µM	11.5 µM		6.19		31.9 µM	3.47 µM	9.19			
CCCN1C(=O)[C@H](CCCn2cnc3c(NCc4ccccc4)ncnc32)[C@H]1c1ccccc1 (relative stereo)	inactive	inactive	inactive	inactive					2.77 µM		17.11				4.29	7.16 µM	30.7 µM
CC(C)N1C(=O)[C@H](CCCn2cnc3c(NCc4ccccc4)ncnc32)[C@H]1c1ccccc1F (relative stereo)	inactive	inactive	inactive	inactive	7.79 µM	9.71	75.6 µM										
CC(C)N1C(=O)[C@H](CCn2cnc3c(OCc4ccccc4)ncnc32)[C@H]1c1ccccc1 (relative stereo)	inactive	inactive	inactive	inactive					4.17 µM		11.55						
CC(C)N1C(=O)[C@H](CCn2cnc3c(NCc4ccccc4)ncnc32)[C@H]1c1ccccc1 (relative stereo)	inactive	inactive	inactive	inactive													
CC(C)N[C@H](c1ccccc1)[C@H](CO)CCn1cnc2c(NCc3ccccc3)ncnc21 (relative stereo)	inactive	inactive	inactive	inactive													
CCCN[C@H](c1ccccc1)[C@H](CO)CCCn1cnc2c(NCc3ccccc3)ncnc21 (relative stereo)	inactive	inactive	inactive	inactive													
CO[C@@H]1C(=O)N(CCCn2cnc3c(NCc4ccccc4)ncnc32)[C@@H]1c1ccc(C(C)C)cc1 (relative stereo)	inactive	inactive	inactive	inactive													
CO[C@H](CO)[C@H](NCCCn1cnc2c(NCc3ccccc3)ncnc21)c1ccc(C(C)C)cc1 (relative stereo)	inactive	inactive	inactive	inactive													
O=C1[C@@H](Oc2ccccc2)[C@@H](c2ccc(Cl)cc2)N1CCn1cnc2c(NCc3ccccc3)ncnc21 (relative stereo)	inactive	inactive	inactive	inactive													
O=C1[C@@H](Oc2ccccc2)[C@@H](c2ccccc2)N1CCn1cnc2c(NCc3ccccc3)ncnc21 (relative stereo)	inactive	inactive	inactive	inactive													
OC[C@@H](OCc1ccccc1)[C@H](NCCCn1cnc2c(NCc3ccccc3)ncnc21)c1ccc(Cl)cc1Cl (relative stereo)	inactive	inactive	inactive	inactive													
OC[C@@H](Oc1ccccc1)[C@H](NCCCn1cnc2c(NCc3ccccc3)ncnc21)c1ccccc1 (relative stereo)	inactive	inactive	inactive	inactive													
